Test results published in ChEMBL document CHEMBL1212834, “Pyrido[2,3-b]pyrazines, discovery of TRPV1 antagonists with reduced potential for the formation of reactive metabolites” (Bioorg Med Chem Lett, 2010).

Assays:
[1] = target: Transient receptor potential cation channel subfamily V member 1 (Homo sapiens, UniProt Q8NER1); test: Antagonist activity at human TRPV1 assessed as inhibition of capsaicin-induced receptor activation by FLIPR assay; format: functional
How it was run: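 Human TRPV1 activated by capsaicin; inhibition read by FLIPR. IC50 is the mean of ≥3 experiments.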

[2] = Plasma concentration in rat complete Freund's adjuvant-induced inflammation model at 1 mg/kg, po QD for 3 consecutive days measured at 2 hrs post dose on day 1; format: ADME, organism-based; parameters: dose 1 mg/kg, route oral
How it was run: (§1)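 CFA (200 µL) injected intraplantar into left hind paw; next day rats dosed orally once daily for three consecutive days (1, 3 or 10 mg/kg, suspension in 0.5% methocel). Separate cohort: plasma sampled each day 2 h after dosing.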

[3] = Plasma concentration in rat complete Freund's adjuvant-induced inflammation model at 3 mg/kg, po QD for 3 consecutive days measured at 2 hrs post dose on day 1; format: ADME, organism-based; parameters: dose 3 mg/kg, route oral; how it was run: as §1
[4] = target: T1, Transient receptor potential cation channel subfamily V member 1 (Rattus norvegicus, UniProt O35433); format: functional, tissue-based, Sprague-Dawley, Dorsal root ganglion; settings: read-out: IC50
T1 sequence (O35433 whole entry): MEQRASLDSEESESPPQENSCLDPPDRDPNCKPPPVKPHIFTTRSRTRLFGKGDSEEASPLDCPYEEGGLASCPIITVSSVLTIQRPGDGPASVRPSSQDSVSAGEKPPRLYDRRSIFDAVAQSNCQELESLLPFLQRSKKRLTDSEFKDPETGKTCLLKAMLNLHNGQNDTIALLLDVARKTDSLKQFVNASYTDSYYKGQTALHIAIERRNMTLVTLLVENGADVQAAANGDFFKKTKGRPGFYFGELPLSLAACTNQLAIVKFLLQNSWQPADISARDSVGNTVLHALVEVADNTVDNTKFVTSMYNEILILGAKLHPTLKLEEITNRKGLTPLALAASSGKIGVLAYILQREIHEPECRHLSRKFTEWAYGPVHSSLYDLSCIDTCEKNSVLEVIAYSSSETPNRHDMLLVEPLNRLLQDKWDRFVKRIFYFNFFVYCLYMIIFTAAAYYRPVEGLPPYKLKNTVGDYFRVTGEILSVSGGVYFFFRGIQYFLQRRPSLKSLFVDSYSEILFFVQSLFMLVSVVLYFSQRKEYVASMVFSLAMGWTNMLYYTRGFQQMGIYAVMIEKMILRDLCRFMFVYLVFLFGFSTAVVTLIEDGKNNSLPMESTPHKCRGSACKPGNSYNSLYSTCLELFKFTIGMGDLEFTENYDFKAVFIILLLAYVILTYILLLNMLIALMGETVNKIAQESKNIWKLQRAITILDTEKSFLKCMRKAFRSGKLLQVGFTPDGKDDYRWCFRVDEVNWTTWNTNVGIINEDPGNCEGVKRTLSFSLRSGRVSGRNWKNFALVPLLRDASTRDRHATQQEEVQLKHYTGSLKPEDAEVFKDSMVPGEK

Rattus norvegicus [5] = test: Antiinflammatory activity in Sprague-Dawley rat assessed as inhibition of carrageenan-induced thermal hyperalgesia at 3 mg/kg, po administered 3.5 hrs after carrageenan challenge measured after 5 hrs; format: functional
How it was run: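 Rat carrageenan-induced thermal hyperalgesia. Dosed orally as a suspension in 0.5% methocel; % inhibition reported at each dose.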

Rattus norvegicus [6] = test: Plasma concentration in Sprague-Dawley rat carrageenan-induced thermal hyperalgesia model at 1 mg/kg, po; format: ADME, organism-based; parameters: dose 1 mg/kg, route oral; settings: in vivo
How it was run: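 Plasma sampled immediately after the carrageenan thermal hyperalgesia experiment, following oral dosing as a suspension in 0.5% methocel.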

Rattus norvegicus [7] = test: Plasma concentration in Sprague-Dawley rat carrageenan-induced thermal hyperalgesia model at 3 mg/kg, po; format: ADME, organism-based; parameters: dose 3 mg/kg, route oral; settings: in vivo
How it was run: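 Rats given compound orally as a suspension in 0.5% methocel in the carrageenan-induced thermal hyperalgesia model. Plasma sampled immediately after the CITH experiment.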

[8] = Volume of distribution in rat at 1 mg/kg, iv; format: ADME, organism-based; parameters: dose 1 mg/kg, route intravenous; settings: in vivo
How it was run: (§2)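 Intravenous dose of 1 mg/kg given as a solution in 3:1 PEG300:water to rat, dog or rhesus monkey. Plasma PK parameters (T1/2, clearance, Vd) derived.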

[9] = Cmax in rat at 1 mg/kg, po; format: ADME, organism-based; parameters: dose 1 mg/kg, route oral; settings: in vivo
How it was run: (§3)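 Oral PK at the dose in the line, given as a suspension in 0.5% methocel. […] Reported as mean ± error.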

[10] = AUC (0 to 24 hrs) in rat at 1 mg/kg, po; format: ADME, organism-based; parameters: time < 24 hr, dose 1 mg/kg, route oral; settings: plasma; how it was run: as §3
[11] = Cmax in rat at 100 mg/kg, po; format: ADME, organism-based; parameters: dose 100 mg/kg, route oral; settings: in vivo; how it was run: as §3
[12] = AUC (0 to 24 hrs) in rat at 100 mg/kg, po; format: ADME, organism-based; parameters: time < 24 hr, dose 100 mg/kg, route oral; settings: plasma; how it was run: as §3
[13] = Half life in dog at 1 mg/kg, iv; format: ADME, organism-based, Canis lupus familiaris; parameters: dose 1 mg/kg, route intravenous; settings: in vivo
How it was run: (§4)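 IV PK at 1 mg/kg, given as a solution in 3:1 PEG300:water. Plasma half-life, clearance and volume of distribution derived.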

[14] = Clearance in dog at 1 mg/kg, iv; format: ADME, organism-based, Canis lupus familiaris; parameters: dose 1 mg/kg, route intravenous; settings: in vivo; how it was run: as §4
[15] = Volume of distribution in dog at 1 mg/kg, iv; format: ADME, organism-based, Canis lupus familiaris; parameters: dose 1 mg/kg, route intravenous; settings: in vivo; how it was run: as §2
[16] = Oral bioavailability in dog at 1 mg/kg; format: ADME, organism-based, Canis lupus familiaris; settings: in vivo
How it was run: (§5)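 Oral bioavailability from a 1 mg/kg po dose (suspension in 0.5% methocel), compared against a 1 mg/kg iv dose (solution in 3:1 PEG300:water).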

[17] = Cmax in dog at 1 mg/kg, po; format: ADME, organism-based, Canis lupus familiaris; parameters: dose 1 mg/kg, route oral; settings: in vivo; how it was run: as §3
[18] = AUC (0 to 24 hrs) in dog at 10 mg/kg, po; format: ADME, organism-based, Canis lupus familiaris; parameters: time < 24 hr, dose 10 mg/kg, route oral; settings: plasma; how it was run: as §3
[19] = Half life in rhesus monkey at 1 mg/kg, iv; format: ADME, organism-based, Macaca mulatta; parameters: dose 1 mg/kg, route intravenous; settings: in vivo; how it was run: as §4
[20] = Oral bioavailability in rhesus monkey at 1 mg/kg; format: ADME, organism-based, Macaca mulatta; settings: in vivo; how it was run: as §5
[21] = Cmax in rhesus monkey at 1 mg/kg, po; format: ADME, organism-based, Macaca mulatta; parameters: dose 1 mg/kg, route oral; settings: in vivo; how it was run: as §3
[22] = Cmax in rat brain of complete Freund's adjuvant-induced inflammation model at 10 mg/kg, po; format: ADME, organism-based; parameters: dose 10 mg/kg, route oral
[23] = Cmax in rat brain at 10 mg/kg, po; format: ADME, organism-based; parameters: dose 10 mg/kg, route oral
Rattus norvegicus [24] = test: Antiinflammatory activity in rat assessed as inhibition of complete Freund's adjuvant-induced hind paw edema at 3 mg/kg, po administered 1 day after complete Freund's adjuvant challenge QD for 3 consecutive days measured at 2 hrs post dose on day 1; format: functional
How it was run: (§6)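 CFA 200 µL injected intraplantar into the left hind paw. From the next day, 1, 3 or 10 mg/kg po once daily for 3 days as a suspension in 0.5% methocel.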

Rattus norvegicus [25] = test: Antiinflammatory activity in rat assessed as inhibition of complete Freund's adjuvant-induced hind paw edema at 10 mg/kg, po administered 1 day after complete Freund's adjuvant challenge QD for 3 consecutive days measured at 2 hrs post dose on day 1; format: functional; how it was run: as §6
[26] = Plasma concentration in rat complete Freund's adjuvant-induced inflammation model at 10 mg/kg, po at 2 hrs on second day; format: ADME, organism-based; parameters: dose 10 mg/kg, route oral; how it was run: as §1
[27] = Plasma concentration in rat complete Freund's adjuvant-induced inflammation model at 1 mg/kg, po at 2 hrs on third day; format: ADME, organism-based; parameters: dose 1 mg/kg, route oral; how it was run: as §1
[28] = Plasma concentration in rat complete Freund's adjuvant-induced inflammation model at 3 mg/kg, po at 2 hrs on third day; format: ADME, organism-based; parameters: dose 3 mg/kg, route oral; how it was run: as §1
[29] = Plasma concentration in rat complete Freund's adjuvant-induced inflammation model at 10 mg/kg, po at 2 hrs on third day; format: ADME, organism-based; parameters: dose 10 mg/kg, route oral; how it was run: as §1
Liver microsomes = test: Metabolic stability in rat liver microsomes assessed per mg of protein at 8.1 mg/kg, po after 2 to 24 hrs; format: ADME, organism-based, Microsome; parameters: dose 8.1 mg/kg, route oral
Rattus norvegicus [30] = test: Antiinflammatory activity in rat assessed as inhibition of complete Freund's adjuvant-induced hind paw edema at 1 mg/kg, po administered 1 day after complete Freund's adjuvant challenge QD for 3 consecutive days measured at 24 hrs post dose on day 3; format: functional; how it was run: as §6
Rattus norvegicus [31] = test: Antiinflammatory activity in rat assessed as inhibition of complete Freund's adjuvant-induced hind paw edema at 3 mg/kg, po administered 1 day after complete Freund's adjuvant challenge QD for 3 consecutive days measured at 24 hrs post dose on day 3; format: functional; how it was run: as §6
Rattus norvegicus [32] = test: Antiinflammatory activity in rat assessed as inhibition of complete Freund's adjuvant-induced hind paw edema at 10 mg/kg, po administered 1 day after complete Freund's adjuvant challenge QD for 3 consecutive days measured at 24 hrs post dose on day 3; format: functional; how it was run: as §6
Canis familiaris = species: Canis familiaris; test: Cardiotoxicity in dog assessed as effect on mean arterial pressure at plasma concentration of up to 24 uM; format: toxicity, organism-based, Canis lupus familiaris
[33] = target: T1, Transient receptor potential cation channel subfamily V member 1; test: Antagonist activity at Sprague-Dawley rat dorsal root ganglion TRPV1 assessed as inhibition of pH-induced receptor activation; format: functional, tissue-based
How it was run: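 Rat TRPV1 activated by low pH (5.0–5.5); inhibition measured and IC50 given as the mean of ≥3 experiments.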

MDCK = test: Efflux ratio of permeability from basolateral to apical side over apical to basolateral side of MDCK cells; settings: dog
Rattus norvegicus [34] = test: Antihyperalgesic activity in rat assessed as inhibition of complete Freund's adjuvant-induced mechanical hyperalgesia measured as differential weight bearing at 1 mg/kg, po administered 1 day after complete Freund's adjuvant challenge QD for 3 consecutive days measured at 2 hrs post dose on day 1

Chain of Transient receptor potential cation channel subfamily V member 1 (Homo sapiens, UniProt Q8NER1) (Q8NER1 whole entry): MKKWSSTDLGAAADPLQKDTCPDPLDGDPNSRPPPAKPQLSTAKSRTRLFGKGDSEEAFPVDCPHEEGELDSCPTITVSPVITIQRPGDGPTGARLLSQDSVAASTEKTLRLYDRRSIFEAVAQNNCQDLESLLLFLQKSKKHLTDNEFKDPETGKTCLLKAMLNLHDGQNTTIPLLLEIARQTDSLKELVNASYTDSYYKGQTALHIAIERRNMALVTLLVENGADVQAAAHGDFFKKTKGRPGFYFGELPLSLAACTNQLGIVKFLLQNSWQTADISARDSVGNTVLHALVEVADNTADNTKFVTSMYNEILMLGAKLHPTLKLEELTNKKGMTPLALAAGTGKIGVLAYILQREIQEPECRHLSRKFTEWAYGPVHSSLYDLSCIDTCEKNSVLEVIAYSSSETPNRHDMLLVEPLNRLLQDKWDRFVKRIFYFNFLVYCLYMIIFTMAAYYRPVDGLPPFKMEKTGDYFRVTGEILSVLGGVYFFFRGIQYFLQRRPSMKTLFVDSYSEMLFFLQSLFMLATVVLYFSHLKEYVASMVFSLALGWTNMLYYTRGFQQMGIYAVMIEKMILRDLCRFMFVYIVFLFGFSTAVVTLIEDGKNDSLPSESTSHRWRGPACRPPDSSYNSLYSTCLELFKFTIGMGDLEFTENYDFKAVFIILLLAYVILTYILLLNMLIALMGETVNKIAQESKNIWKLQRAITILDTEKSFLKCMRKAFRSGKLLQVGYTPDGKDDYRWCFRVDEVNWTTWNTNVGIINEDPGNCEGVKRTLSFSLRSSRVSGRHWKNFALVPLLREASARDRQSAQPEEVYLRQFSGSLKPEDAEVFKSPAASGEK

IC50 [1]: 0.8 nM
concentration at 2 h [2]: 0.27 µM
concentration at 2 h [3]: 1.2 µM
IC50 [4]: 1.3 nM
concentration (Rattus norvegicus [6]): 0.24 µM
concentration (Rattus norvegicus [7]): 1.09 µM
Vd [8]: 4.3 L/kg
Cmax [9]: 0.3 µM
AUC(0-t) at 24 h [10]: 1.4 µM·h
Cmax [11]: 15 µM
AUC(0-t) at 24 h [12]: 268 µM·h
half-life [13]: 1.5 h
clearance [14]: 0.444 L/h/kg
Vd [15]: 1.3 L/kg
bioavailability [16]: 57%
Cmax [17]: 0.5 µM
AUC(0-t) at 24 h [18]: 68 µM·h
half-life [19]: 4.4 h
bioavailability [20]: 38%
Cmax [21]: 0.7 µM
Cmax [22]: 0.3 µM
Cmax [23]: 0.3 µM
concentration at 2 h [26]: 3.12 µM
concentration at 2 h [27]: 0.35 µM
concentration at 2 h [28]: 1.28 µM
concentration at 2 h [29]: 4.24 µM
Stability (Liver microsomes): < 10 pmol
IC50 [33]: 1.3 nM
Ratio (MDCK): 3.1
SMILES: NC(=O)c1cnc(-c2cnc3c(Nc4ccc(C(F)(F)F)cn4)ccnc3n2)c(C(F)(F)F)c1
inhibition in vivo at 3 mg/kg (Rattus norvegicus [5]): 74%
inhibition in vivo at 3 mg/kg (Rattus norvegicus [24]): 65%
inhibition in vivo at 10 mg/kg (Rattus norvegicus [25]): 85%
inhibition in vivo at 1 mg/kg (Rattus norvegicus [30]): 42%
inhibition in vivo at 3 mg/kg (Rattus norvegicus [31]): 64%
inhibition in vivo at 10 mg/kg (Rattus norvegicus [32]): 70%
Activity (Canis familiaris): Non-toxic
inhibition in vivo at 1 mg/kg (Rattus norvegicus [34]): 39%
